Legend:
Format in all cases: functional
OVCAR-5 [1] = assay: Growth inhibition of human OVCAR5 cells at 50 uM after 48 hrs by sulpharhodamine B assay; details: OVCAR-5, 48 h, read-out: GI
Procedure, shortened: (§1)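 This is the SRB protein-stain assay on adherent cells in RPMI-1640/MEM with 10% FCS. Each compound in DMSO (vehicle <0.2%) was applied at a single fixed concentration for 48 h. Cells were fixed with TCA and stained with SRB, and the dye was solubilised in Tris and read at 570/620 nm. Percent growth inhibition is relative to vehicle-treated controls, reported as mean ± SD of three experiments run in triplicate.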

HeLa [2] = assay: Growth inhibition of human HeLa cells at 50 uM after 48 hrs by sulpharhodamine B assay; details: read-out: GI; procedure, shortened: as §1
THP-1 [3] = assay: Growth inhibition of human THP1 cells at 50 uM after 48 hrs by sulpharhodamine B assay; details: THP-1, 48 h, read-out: GI
Procedure, shortened: (§2)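 Cells grown in RPMI-1640/MEM with 10% FCS, penicillin/streptomycin, 37 °C, 5% CO2. Seeded in 96-well plates, allowed to adhere overnight, then exposed 48 h to analogs in DMSO (vehicle <0.2% in controls). TCA-fixed, stained with 0.4% SRB in 1% acetic acid, dye solubilized in 10 mM Tris base, OD 570 nm (ref 620 nm). Mean ± SD of three experiments run in triplicate.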

PC-3 [4] = assay: Growth inhibition of human PC3 cells at 50 uM after 48 hrs by sulpharhodamine B assay; details: PC-3, 48 h, read-out: GI; procedure, shortened: as §2
MCF7 [5] = assay: Growth inhibition of human MCF7 cells at 50 uM after 48 hrs by sulpharhodamine B assay; details: MCF7, 48 h, read-out: GI; procedure, shortened: as §1
IMR-32 [6] = assay: Growth inhibition of human IMR32 cells at 50 uM after 48 hrs by sulpharhodamine B assay; details: IMR-32, 48 h, read-out: GI; procedure, shortened: as §1
A549 [7] = assay: Growth inhibition of human A549 cells at 50 uM after 48 hrs by sulpharhodamine B assay; details: A549, 48 h, read-out: GI; procedure, shortened: as §1
MCF7 [8] = assay: Growth inhibition of human MCF7 cells at 30 uM after 48 hrs by sulpharhodamine B assay; details: MCF7, 48 h, read-out: GI; procedure, shortened: as §1
IMR-32 [9] = assay: Growth inhibition of human IMR32 cells at 30 uM after 48 hrs by sulpharhodamine B assay; details: IMR-32, 48 h, read-out: GI; procedure, shortened: as §1
HEp-2 [10] = assay: Growth inhibition of human Hep2 cells at 50 uM after 48 hrs by sulpharhodamine B assay; details: HEp-2, 48 h, read-out: GI; procedure, shortened: as §1
OVCAR-5 [11] = assay: Growth inhibition of human OVCAR5 cells at 30 uM after 48 hrs by sulpharhodamine B assay; details: OVCAR-5, 48 h, read-out: GI; procedure, shortened: as §1
HEp-2 [12] = assay: Growth inhibition of human Hep2 cells at 30 uM after 48 hrs by sulpharhodamine B assay; details: HEp-2, 48 h, read-out: GI; procedure, shortened: as §1
HeLa [13] = assay: Growth inhibition of human HeLa cells at 30 uM after 48 hrs by sulpharhodamine B assay; details: read-out: GI; procedure, shortened: as §1
PC-3 [14] = assay: Growth inhibition of human PC3 cells at 30 uM after 48 hrs by sulpharhodamine B assay; details: PC-3, 48 h, read-out: GI; procedure, shortened: as §2
THP-1 [15] = assay: Growth inhibition of human THP1 cells at 30 uM after 48 hrs by sulpharhodamine B assay; details: THP-1, 48 h, read-out: GI; procedure, shortened: as §2
A549 [16] = assay: Growth inhibition of human A549 cells at 30 uM after 48 hrs by sulpharhodamine B assay; details: A549, 48 h, read-out: GI; procedure, shortened: as §1

Row | SMILES | inhibition of growth at 50 µM (OVCAR-5 [1]) | inhibition of growth at 50 µM (HeLa [2]) | inhibition of growth at 50 µM (THP-1 [3]) | inhibition of growth at 50 µM (PC-3 [4]) | inhibition of growth at 50 µM (MCF7 [5]) | inhibition of growth at 50 µM (IMR-32 [6]) | inhibition of growth at 50 µM (A549 [7]) | inhibition of growth at 30 µM (MCF7 [8]) | inhibition of growth at 30 µM (IMR-32 [9]) | inhibition of growth at 50 µM (HEp-2 [10]) | inhibition of growth at 30 µM (OVCAR-5 [11]) | inhibition of growth at 30 µM (HEp-2 [12]) | inhibition of growth at 30 µM (HeLa [13]) | inhibition of growth at 30 µM (PC-3 [14]) | inhibition of growth at 30 µM (THP-1 [15]) | inhibition of growth at 30 µM (A549 [16])
1 | COc1ccc(/C=C/[C@@](C)(/C=C/c2ccc(O)cc2)CCC=C(C)C)cc1 | 20% | 20% | 52% | 50% | 55% | 6% | 40% |  |  |  |  |  |  |  |  | 
2 | C=C[C@@](C)(/C=C/c1ccc(OC(=O)CCC)cc1)CCC=C(C)C | 41% | 36% | 54% | 38% | 20% | 54% | 50% |  |  |  |  |  |  |  |  | 
3 | CCCOc1ccc(/C=C/[C@@](C)(/C=C/c2ccc(O)cc2)CCC=C(C)C)cc1Cl | 12% | 4% | 20% | 7% | 47% | 8% | 5% |  |  |  |  |  |  |  |  | 
4 | CC(C)=CCC[C@](C)(/C=C/c1ccc(O)cc1)/C=C/c1ccc(F)cc1 | 29% | 43% | 60% | 33% | 28% | 37% | 31% |  |  |  |  |  |  |  |  | 
5 | C=C[C@@](C)(/C=C/c1ccc(OC(=O)CCCCCCCCC)cc1)CCC=C(C)C | 42% | 50% | 52% | 50% | 10% | 52% | 48% | 12% | 22% | 30% | 29% | 16% | 24% | 27% | 39% | 33%
6 | CC(C)=CCC[C@@](C)(/C=C/c1ccc(N)cc1)/C=C/c1ccc(O)cc1 | 16% | 27% | 51% | 59% | 48% | 28% | 57% | 28% | 14% | 46% | 8% | 32% | 5% | 15% | 32% | 33%
7 | CC(C)=CCCC(C)(/C=C/c1ccc(O)cc1)/C=C/c1ccc(O)cc1 | 33% | 32% | 66% | 32% | 31% | 30% | 33% |  |  |  |  |  |  |  |  | 
8 | C=C[C@@](C)(/C=C/c1ccc(O)c([N+](=O)[O-])c1)CCC=C(C)C | 55% | 49% | 55% | 52% | 49% | 50% | 52% |  |  |  |  |  |  |  |  | 
9 | C=C[C@@](C)(/C=C/c1ccc(OC(=O)CCCCCCCCCCCCCCC)cc1)CCC=C(C)C | 64% | 51% | 62% | 62% | 24% | 54% | 61% |  |  |  |  |  |  |  |  | 
10 | C=C[C@@](C)(/C=C/c1ccc(O)cc1)CCC1OC1(C)C (some centres not stated) | 12% | 32% | 52% | 46% | 33% | 59% | 44% |  |  |  |  |  |  |  |  | 
11 | CC[C@](C)(CCCC(C)C)CCc1ccc(O)c(I)c1 | 11% | 43% | 58% | 8% | 40% | 21% | 12% |  |  |  |  |  |  |  |  | 
12 | C=C[C@@](C)(/C=C/c1ccc(O)c(N)c1)CCC=C(C)C | 33% | 48% | 48% | 28% | 17% | 39% | 41% |  |  |  |  |  |  |  |  | 
